Paper PMC9732819 (ACS Chemical Neuroscience, 2022)

Key:
[1] = tested on: voltage-gated K^+ channels; test: Guo graphical comparison of regional VT between tracers in nonhuman primates; format: in vivo, rhesus macaques; settings: for slope of VT correlation plot (Guo method; in vivo affinity ratio): both monkeys combined
Method in brief: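 Per animal, regional VT of the test tracer (mean of two baseline scans) was regressed against regional VT of each reference 4-aminopyridine tracer. Linearity indicated a shared target, the y-intercept sign indicated relative signal-to-noise, and the slope with measured plasma-free fractions gave the in vivo affinity ratio. Pearson r was used, with Fisher-transformation t-distribution p-values for the regression and intercept.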

[2] = arterial blood and radiometabolite analysis in nonhuman primates; format: in vivo, rhesus macaques
Method in brief: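 Rhesus macaques were sedated with ketamine/xylazine IM and kept on isoflurane. Arterial blood was sampled manually via a posterior tibial catheter throughout PET to measure whole-blood and plasma radioactivity. Plasma from 3–120 min was filtered through a 10K filter (21 000 rcf, 8 °C, 15 min) and run on C18 radioHPLC in pH 12 phosphate/NaOH:MeCN 96:4 to obtain the parent fraction. Plasma-free fraction was measured in triplicate.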

[3] = tested on: voltage-gated K^+ channels; test: dynamic brain PET imaging and pharmacokinetic modeling in nonhuman primates; format: in vivo, rhesus macaques
Method in brief: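 Two male rhesus macaques (10 and 14 years; one with a prior craniotomy injury) each had two baseline scans. Tracer (291.5–330.1 MBq; 90.3–247.5 GBq/μmol) was infused over 3 min into the saphenous vein, followed by a saline flush, with 180 min list-mode PET/CT under isoflurane. Ten regional TACs were taken in MRI-template space. 1T and 2T models with metabolite-corrected input gave K1 and VT (AIC comparison), with Logan and MA1 also tested.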

[4] = tested on: voltage-gated K^+ channels; test: PET imaging and ex vivo γ counting of brain and blood in healthy rats; set-up: species or system Sprague Dawley rats
Method in brief: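 Six–eight-week-old male and female Sprague Dawley rats received ~14.8 MBq tracer by tail vein, alone or with 5 mg/kg cold test compound (5–10 mg/kg in the ex vivo legend), in saline containing ≤10% […]. Rats underwent 60 min PET/CT under 2% isoflurane. Blood (cardiac puncture) and brain were then collected, weighed and γ-counted to give SUV ratios. Imaging used 4 rats; γ-counting used 15. Data are mean ± SD.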

potassium channel = settings: read-out: in vitro IC50; electrophysiology; cited from earlier work

[11CH3]c1cnccc1N [[^11C]3Me4AP, 3-[^11C]Methyl-4-aminopyridine]
slope of VT correlation plot (Guo method; in vivo affinity ratio) ([1]; vs [^11C]3MeO4AP, p < 0.0001): 0.73
intercept of Guo plot (relative specific binding) ([1]; vs [^11C]3MeO4AP, p = 0.31): 0.67
slope of VT correlation plot (Guo method; in vivo affinity ratio) ([1]; vs [^18F]3F4AP, p = 0.0001): 1.93
intercept of Guo plot (relative specific binding) ([1]; vs [^18F]3F4AP, p = 0.91): 0.10
fraction unbound ([2]; male, rhesus monkey, arterial plasma): 0.94 ± 0.03
time for WB to PL ratio to reach a plateau ([2]; monkey arterial blood): ≤ 1 min
activity attributable to parent tracer in plasma (radioHPLC) ([2]; monkey arterial plasma, after 90 min): ~90%
WB to PL radioactivity concentration ratio ([2]; monkey, 1 min postinjection, across all studies): 1.28 ± 0.01
visibility of minor focal brain lesion on PET images ([3]; monkey 2 (M2), craniotomy site): not visible
whole brain SUV ([3]; monkey brain, 3 min): 0.7
K1 (rate constant for transfer from plasma to brain tissue) ([3]; monkey whole brain, 1T2k1v model): ~0.035 mL/min/cc
total volume of distribution (VT) ([3]; striatum, monkey 1, 1T2k1v): 4.67 mL/cc
total volume of distribution (VT) ([3]; striatum, monkey 2, 1T2k1v): 4.68 mL/cc
total volume of distribution (VT) ([3]; white matter, monkey 1, 1T2k1v): 3.61 mL/cc
total volume of distribution (VT) ([3]; white matter, monkey 2, 1T2k1v): 3.78 mL/cc
increase of whole brain to blood SUVR, coinjection group vs baseline group ([4]; 60 min, p = 0.017): 43%
time of peak radioactivity in the brain ([4]; PET brain time-activity curve): ≤ 3 min

Cc1cnccc1N [3Me4AP, 3-methyl-4-aminopyridine]
IC50 (potassium channel): 40 µM
